Drawing on ChEMBL document CHEMBL3232944 (Bioorg Med Chem Lett, 2014), this text covers Activity and IC50 for 8 compounds.

In one data set the test system is RAW264.7. The data set is described as follows: Cytotoxicity against mouse RAW264.7 cells assessed as cell viability at >10 uM after 24 hrs by MTT assay in presence of LPS. In kind it is cell-based. Conditions: raw264.7, 24 h. A digest of the protocol:
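RAW 264.7 cells plated at 10⁵ cells/well, exposed to various concentrations of compound in the presence of LPS for 24 h. Viability read by colorimetric MTT assay. At least three independent experiments.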

For data set [1], the target named is T1, Prostaglandin G/H synthase 1 (Ovis aries, UniProt P05979).
T1 sequence (P05979 whole entry): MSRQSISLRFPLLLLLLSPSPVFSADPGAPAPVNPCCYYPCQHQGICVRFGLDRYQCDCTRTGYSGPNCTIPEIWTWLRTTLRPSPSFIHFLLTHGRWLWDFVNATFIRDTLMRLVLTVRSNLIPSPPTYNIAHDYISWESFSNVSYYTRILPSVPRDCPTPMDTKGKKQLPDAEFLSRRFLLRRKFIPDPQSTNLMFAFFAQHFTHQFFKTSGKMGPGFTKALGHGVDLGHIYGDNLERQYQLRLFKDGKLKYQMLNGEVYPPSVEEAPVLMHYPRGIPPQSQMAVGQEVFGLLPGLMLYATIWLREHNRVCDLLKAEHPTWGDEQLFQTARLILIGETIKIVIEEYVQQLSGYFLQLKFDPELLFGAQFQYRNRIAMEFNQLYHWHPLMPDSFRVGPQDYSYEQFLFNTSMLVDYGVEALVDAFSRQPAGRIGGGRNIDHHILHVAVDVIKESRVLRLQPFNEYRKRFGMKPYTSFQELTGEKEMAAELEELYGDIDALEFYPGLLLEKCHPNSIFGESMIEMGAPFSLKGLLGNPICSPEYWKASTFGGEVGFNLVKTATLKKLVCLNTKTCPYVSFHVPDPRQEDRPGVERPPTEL
As to the kind of experiment: Inhibition of ovine COX-1 assessed as decrease in PGH2 production using arachidonic acid as substrate treated with enzyme for 10 mins prior to substrate challenge for 2 mins by enzyme immunoassay. In short, it runs like this:
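Ovine COX-1 was mixed with test compound at various concentrations plus heme and held 10 min at 37 °C. Arachidonic acid was then added and the reaction ran another 2 min at 37 °C. PGH₂ was reduced with SnCl₂, and the resulting PGF₂α was quantified by EIA using a broadly specific prostaglandin antibody. Boiled (3 min) enzyme served as background and compound-free samples as control. IC50 taken from at least three experiments.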

Usually IC50 stands for the concentration that gives 50% inhibition. Regarding `CN1C(=O)C(c2ccc(Cl)cc2)=C(c2ccc(S(N)(=O)=O)cc2)C1=O`, in the data set with RAW264.7, the Activity result is reported as “Non-toxic”. The IC50 in data set [1] is greater than 1 µM.
For `NS(=O)(=O)c1ccc(C2=C(c3ccccc3)C(=O)NC2=O)cc1`, in that order: “Non-toxic” and 127 µM.
For `COc1ccc(C2=C(c3ccc(S(N)(=O)=O)cc3)C(=O)NC2=O)cc1` the same measures were “Non-toxic” and greater than 100 µM.
In the case of `NS(=O)(=O)c1ccc(C2=C(c3ccc(Cl)cc3)C(=O)NC2=O)cc1`, in the data set with RAW264.7, the Activity result was “Non-toxic”. Further, in data set [1], the IC50 was greater than 100 µM.
For `Cc1ccc(C2=C(c3ccc(S(N)(=O)=O)cc3)C(=O)NC2=O)cc1`, the Activity entry in the data set with RAW264.7 is given as “Non-toxic”. Besides, the half-maximal inhibitory concentration (IC50) in data set [1] is greater than 100 µM.
`CN1C(=O)C(c2ccccc2)=C(c2ccc(S(N)(=O)=O)cc2)C1=O`: the Activity result in the data set with RAW264.7 is given as “Non-toxic”. The IC50 in data set [1] is greater than 1 µM.
With `COc1ccc(C2=C(c3ccc(S(N)(=O)=O)cc3)C(=O)N(C)C2=O)cc1`, in the data set with RAW264.7, the Activity entry was “Non-toxic”. Further, the IC50 in data set [1] was greater than 1 µM.
For the compound `Cc1ccc(C2=C(c3ccc(S(N)(=O)=O)cc3)C(=O)N(C)C2=O)cc1`, the Activity entry in the data set with RAW264.7 was “Non-toxic”. Moreover, the IC50 in data set [1] was greater than 1 µM.
